# The source made the active and inactive calls.
# Tests used:
# [1] = tested on: Staphylococcus aureus; assay: Antibacterial activity against methicillin-resistant Staphylococcus aureus by broth dilution method; format: functional
# Method in brief: (§1)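 Dilution assay following EUCAST criteria against multidrug-resistant bacterial or fungal strains. Compounds were tested from 250 down to 0.48 μg/mL. MIC was taken as the lowest concentration at which bacterial or fungal growth was inhibited.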
# [2] = tested on: Streptococcus pneumoniae; assay: Antibacterial activity against multidrug-resistant Streptococcus pneumoniae by broth dilution method; format: functional; method in brief: as §1
# [3] = tested on: Enterococcus faecium; assay: Antibacterial activity against multidrug-resistant Enterococcus faecium by broth dilution method; format: functional; method in brief: as §1
# [4] = tested on: Enterobacter cloacae; assay: Antibacterial activity against multidrug-resistant Enterobacter cloacae by broth dilution method; format: functional; method in brief: as §1
# [5] = tested on: Aspergillus ficuum; assay: Antifungal activity against multidrug-resistant Aspergillus ficuum by broth dilution method; format: functional
# [6] = tested on: Candida albicans; assay: Antifungal activity against multidrug-resistant Candida albicans by broth dilution method; format: functional; method in brief: as §1
# [7] = tested on: Escherichia coli; assay: Antibacterial activity against multidrug-resistant Escherichia coli by broth dilution method; format: functional, organism-based; method in brief: as §1
# [8] = tested on: Klebsiella pneumoniae; assay: Antibacterial activity against multidrug-resistant Klebsiella pneumoniae by broth dilution method; format: functional, organism-based; method in brief: as §1
# [9] = tested on: Pseudomonas aeruginosa; assay: Antibacterial activity against multidrug-resistant Pseudomonas aeruginosa by broth dilution method; format: functional, organism-based; method in brief: as §1
# [10] = tested on: Acinetobacter baumannii; assay: Antibacterial activity against multidrug-resistant Acinetobacter baumannii by broth dilution method; format: functional, organism-based
# [11] = tested on: Pichia kudriavzevii; assay: Antifungal activity against multidrug-resistant Candida krusei by broth dilution method; format: functional, organism-based; method in brief: as §1
# [12] = tested on: Aspergillus fumigatus; assay: Antifungal activity against multidrug-resistant Aspergillus fumigatus by broth dilution method; format: functional, organism-based; method in brief: as §1
# [13] = Cytotoxicity against mouse L5178Y cells assessed as cell viability at 10 ug/ml after 24 hrs by MTT assay; format: cell-based; conditions: read-out: Activity
# Method in brief: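 Mouse lymphoma L5178Y cells; viability read by MTT tetrazolium microculture assay. Run as three independent experiments, each in triplicate. Medium with 0.1% (v/v) EtOH served as the negative control in every experiment.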
Structure (SMILES),Activity [1],Activity [2],Activity [3],Activity [4],Activity [5],Activity [6],Activity [7],Activity [8],Activity [9],Activity [10],Activity [11],Activity [12],further results
O=C1C[C@@H](O)[C@H]2c3c(ccc(O)c31)-c1ccc(O)c3c1[C@]2(O)C=CC3=O,inactive,inactive,inactive,inactive,inactive,inactive,inactive,inactive,inactive,inactive,inactive,inactive,–
COc1cc(O)c(C(=O)O)c(-c2c(C)cc(C(=O)O)oc2=O)c1 [ALTERNARIAN ACID],inactive,inactive,inactive,inactive,inactive,inactive,inactive,inactive,inactive,inactive,inactive,inactive,"viability at 24 h, 10 ug/ml [13]: 99.2%"
COc1cc(O)c(C(=O)O)c(-c2cc(O)c(O)cc2C)c1 [ALTENUSIN],–,–,–,–,–,–,inactive,inactive,inactive,inactive,inactive,inactive,MIC [1]: 31.2 µg/mL; MIC [2]: 31.2 µg/mL; MIC [3]: 62.5 µg/mL; MIC [4]: 125 µg/mL; MIC [5]: 62.5 µg/mL; MIC [6]: 125 µg/mL
O=C1C[C@H](O)[C@@H]2c3c(ccc(O)c31)-c1ccc(O)c3c1[C@@]2(O)CCC3=O,inactive,inactive,inactive,inactive,inactive,inactive,inactive,inactive,inactive,inactive,inactive,inactive,–
COc1c(CC(C)O)c2c3c(CC(C)O)c(C(=O)O)oc4c(O)cc5c(c6c(cc(O)c(c1=O)c62)OCO5)c43 (centres undefined),inactive,inactive,inactive,inactive,inactive,inactive,inactive,inactive,inactive,inactive,inactive,inactive,–
COc1cc(O)c2c(c1)C1C[C@H](O)[C@@H](O)C[C@@]1(C)OC2=O (some centres undefined),inactive,inactive,inactive,inactive,inactive,inactive,inactive,inactive,inactive,inactive,inactive,inactive,–
Cc1cc(O)cc2oc(=O)c3c(O)cc(O)cc3c12,inactive,inactive,inactive,inactive,inactive,inactive,–,–,–,–,–,–,MIC [7]: inactive; MIC [8]: inactive; MIC [9]: inactive; MIC [10]: inactive; MIC [11]: inactive; MIC [12]: inactive
O=C1C=Cc2c3c4c(c(O)ccc4c4ccc(O)c1c24)OC(O)(C(=O)O)C3 (centres undefined) [XANALTERIC ACID II],–,–,–,–,–,–,inactive,inactive,inactive,inactive,inactive,inactive,"viability at 24 h, 10 ug/ml [13]: 87.5%; MIC [1]: 250 µg/mL"
O=C1C=Cc2c3c4c(c(O)ccc4c4ccc(O)c1c24)OC(C(=O)O)C3O (centres undefined) [XANALTERIC ACID I],–,–,–,–,–,–,inactive,inactive,inactive,inactive,inactive,inactive,"viability at 24 h, 10 ug/ml [13]: 45%; MIC [1]: 125 µg/mL"
COc1cc(O)c2c(=O)oc3cc(O)cc(C)c3c2c1,inactive,inactive,inactive,inactive,inactive,inactive,inactive,inactive,inactive,inactive,inactive,inactive,–
O=C1C[C@@H](O)[C@@H]2c3ccc(O)c4c3[C@@H](c3ccc(O)c1c32)[C@H](O)CC4=O,inactive,inactive,inactive,inactive,inactive,inactive,inactive,inactive,inactive,inactive,inactive,inactive,–
COc1cc(O)c2c(c1)C1=C[C@H](O)[C@@H](O)C[C@]1(C)OC2=O,inactive,inactive,inactive,inactive,inactive,inactive,inactive,inactive,inactive,inactive,inactive,inactive,–
COc1c(CC(C)O)c2c3c(CC(C)O)c(OC)c(=O)c4c(O)cc5c(c6c(cc(O)c(c1=O)c62)OCO5)c43 (centres undefined),inactive,inactive,inactive,inactive,inactive,inactive,inactive,inactive,inactive,inactive,inactive,inactive,–
